Laboratory results as given in ChEMBL document CHEMBL1143614, “Structure-activity relationships of the unique and potent agouti-related protein (AGRP)-melanocortin chimeric Tyr-c[beta-Asp-His-DPhe-Arg-Trp-Asn-Ala-Phe-Dpr]-Tyr-NH2 peptide template” (J Med Chem, 2005).
Where a SMILES comes first, the peptide text is derived from it. Bridges are numbered along the chain shown (N, C = ends).

What was measured:
[1] = molecular target: Melanocortin receptor 3 (Mus musculus) (UniProt P33033); test: Agonist activity for mouse Melanocortin-3 receptor; assay type: functional
Outline: (§1)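 HEK-293 cells stably expressing mouse melanocortin receptors (G418-selected) were transiently transfected with a CRE/β-galactosidase reporter. 48 h after transfection, cells were stimulated for 6 h with peptide (10^-4 to 10^-12 M) or forskolin (10^-4 M) in DMEM with 0.1 mg/mL BSA and 0.1 mM IBMX. Lysates were incubated with ONPG at 37° and read at OD405. Signals were normalized to relative protein (OD595) and to forskolin response. EC50 came from nonlinear least-squares fits of duplicate experiments in quadruplet or more.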

[2] = molecular target: Melanocortin receptor 3 (Mus musculus) (UniProt P33033); test: Relative percent of stimulatory activity for mouse Melanocortin-3 receptor at 100 uM; outline: as §1
[3] = molecular target: Melanocortin receptor 4 (Mus musculus) (UniProt P56450)
[4] = molecular target: Melanocortin receptor 3 (Mus musculus) (UniProt P33033); test: Antagonist activity for mouse Melanocortin-3 receptor; assay type: functional
[5] = molecular target: Melanocortin receptor 4 (Mus musculus) (UniProt P56450); test: Partial agonist concentration for mouse Melanocortin-4 receptor; assay type: functional
[6] = molecular target: Melanocortin receptor 4 (Mus musculus) (UniProt P56450); test: Partial agonist activity towards mouse Melanocortin-4 receptor; assay type: functional; outline: as §1
[7] = molecular target: Melanocortin receptor 3 (Mus musculus) (UniProt P33033); test: Partial agonist activity towards mouse Melanocortin-3 receptor; assay type: functional; outline: as §1

Chain of Melanocortin receptor 4 (Mus musculus) (P56450 whole entry): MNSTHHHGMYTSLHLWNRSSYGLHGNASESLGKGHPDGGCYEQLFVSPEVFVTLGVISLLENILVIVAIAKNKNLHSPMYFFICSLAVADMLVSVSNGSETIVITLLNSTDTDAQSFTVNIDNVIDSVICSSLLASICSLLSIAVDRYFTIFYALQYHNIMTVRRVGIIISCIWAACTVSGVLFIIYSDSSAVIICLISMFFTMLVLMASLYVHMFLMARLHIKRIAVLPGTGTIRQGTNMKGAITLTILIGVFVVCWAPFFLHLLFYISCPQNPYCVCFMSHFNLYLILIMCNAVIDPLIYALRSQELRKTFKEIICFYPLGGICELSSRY
Chain of Melanocortin receptor 3 (Mus musculus) (P33033 whole entry): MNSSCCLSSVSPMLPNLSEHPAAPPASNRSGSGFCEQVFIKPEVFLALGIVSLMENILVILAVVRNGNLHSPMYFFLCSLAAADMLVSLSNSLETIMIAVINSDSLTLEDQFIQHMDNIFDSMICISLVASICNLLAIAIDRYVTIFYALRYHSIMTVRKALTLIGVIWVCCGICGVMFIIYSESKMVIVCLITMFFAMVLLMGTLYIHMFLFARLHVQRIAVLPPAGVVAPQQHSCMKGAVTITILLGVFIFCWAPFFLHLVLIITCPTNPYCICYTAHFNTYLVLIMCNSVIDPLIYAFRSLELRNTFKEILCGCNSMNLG

Which pA2 [1] does the source give for `C[C@@H]1NC(=O)[C@H](CC(N)=O)NC(=O)[C@H](Cc2c[nH]c3ccccc23)NC(=O)[C@H](CCCN=C(N)N)NC(=O)[C@@H](Cc2ccccc2)NC(=O)C2(CCc3ccccc3C2)NC(=O)[C@@H](NC(=O)[C@@H](N)Cc2ccc(O)cc2)CC(=O)N([C@@H](Cc2ccc(O)cc2)C(N)=O)[C@@](C)(C(=O)O)NC(=O)[C@H](Cc2ccccc2)NC1=O` (mixture of isomers) here?
The pA2 was 6.4.

And the SA [2]?
The SA was 40%.

Which pA2 [3] does the source give for `C[C@@H]1NC(=O)[C@H](CC(N)=O)NC(=O)[C@H](Cc2ccccc2)NC(=O)[C@H](Cc2ccccc2)NC(=O)[C@H](CCCN=C(N)N)NC(=O)[C@@H](NC(=O)[C@@H](N)Cc2ccc(O)cc2)CSSC[C@@H](C(=O)N[C@@H](Cc2ccc(O)cc2)C(N)=O)NC(=O)[C@H](Cc2ccccc2)NC1=O` (H-YCRFFNAFCY-NH2; disulfide 2-9) here?
The pA2 was 6.8.

How did the pA2 [4] turn out when `C[C@@H]1NC(=O)[C@H](CC(N)=O)NC(=O)[C@H](Cc2c[nH]c3ccccc23)NC(=O)[C@H](CCCN=C(N)N)NC(=O)[C@@H](Cc2ccc3ccccc3c2)NC(=O)[C@H](Cc2c[nH]cn2)NC(=O)[C@@H](NC(=O)[C@@H](N)Cc2ccc(O)cc2)CC(=O)N([C@@H](Cc2ccc(O)cc2)C(N)=O)[C@@](C)(C(=O)O)NC(=O)[C@H](Cc2ccccc2)NC1=O` was run?
Its pA2 is 8.2.

What about the pA2 [5] of the same compound?
Its pA2 is 9.1.

Which pA2 [4] does the source give for `C[C@@H]1NC(=O)[C@H](CC(N)=O)NC(=O)[C@H](Cc2c[nH]c3ccccc23)NC(=O)[C@H](CCCN=C(N)N)NC(=O)[C@@H](Cc2ccc(I)cc2)NC(=O)[C@H](Cc2c[nH]cn2)NC(=O)[C@@H](NC(=O)[C@@H](N)Cc2ccc(O)cc2)CC(=O)N([C@@H](Cc2ccc(O)cc2)C(N)=O)[C@@](C)(C(=O)O)NC(=O)C(Cc2ccccc2)NC1=O` (stereo in doubt) here?
Its pA2 is 8.8.

And the pA2 [6]?
The pA2 was 9.4.

With `C[C@@H]1NC(=O)[C@H](CC(N)=O)NC(=O)[C@H](Cc2c[nH]c3ccccc23)NC(=O)[C@H](CCCN=C(N)N)NC(=O)[C@@H](Cc2ccccc2)NC(=O)[C@@H]2CCCN2C(=O)[C@@H](NC(=O)[C@@H](N)Cc2ccc(O)cc2)CC(=O)N([C@@H](Cc2ccc(O)cc2)C(N)=O)[C@@](C)(C(=O)O)NC(=O)[C@H](Cc2ccccc2)NC1=O` as the compound, how does the pA2 [7] read?
Its pA2 is 7.2.
